The species entered for data set [1] is Mus musculus. In words: Compound was tested for its potency to induce TNF-alpha in murine macrophage cultures in the absence of INF at 10 mg/mL concentration. In kind it is functional. In outline: (§1)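 Bone marrow cells from B6D2F1 mouse femurs differentiated 8-10 days at 37 °C, 5% CO2 in DMEM with 10% FCS, 5% horse serum and 20% L929 supernatant (CSF-1). Macrophages at 10⁶ cells/mL adhered 3 h, then incubated overnight without IFN-γ. Washed, exposed 4 h to compound in serum-free medium. Supernatant TNF-α measured by cytotoxicity to actinomycin-D-treated L929 cells, as IU/mL.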

Data set [2] concerns Mus musculus. In words: Nonspecific resistance against Pseudomonas aeruginosa infection in mice; administration of a single dose (12.5 mg/kg) 1 day prior to infection, group size 10 mice. The data set is classed as functional. An outline of the steps: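 B6D2F1 mice given cyclophosphamide 200 mg/kg s.c. on day -4, then a single i.v. dose of 12.5 mg/kg on day -1 (Tris salts). Survival scored after 4 days of observation. Groups of 10 mice.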

Data set [3] is filed under the species Mus musculus. In words: Compound was tested for its potency to induce TNF-alpha in murine macrophage cultures in the absence of INF at 1 mg/mL concentration. In kind it is functional. In outline:
as §1

Data set [4] is filed under the species Mus musculus. Description: Compound was tested for its potency to induce TNF-alpha in murine macrophage cultures in the presence of INF at 10 mg/mL concentration. In kind it is functional. In outline: (§2)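 Macrophages derived from B6D2F1 mouse bone marrow (8-10 days with L929 supernatant as CSF-1 source), plated at 10⁶ cells/mL. Adherent cells primed overnight with 100 units/mL interferon γ, washed, then incubated 4 h with compound in serum-free medium. TNF-α in supernatants determined by cytotoxicity to actinomycin-D-treated L929 cells, as IU/mL.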

Data set [5] is filed under the species Mus musculus. Description: Compound was tested for its potency to induce TNF-alpha in murine macrophage cultures in the presence of INF at 1 mg/mL concentration. In kind it is functional. In outline: as §2
A short description of data set [6]: The endotoxic potential (LD50) by iv administration and ip administration of galactosamine (400 mg/kg). As to conditions: mouse, in vivo. In kind it is ADME, organism-based. An outline of the steps: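 C57BL/6 mice, groups of six. Serial dilutions given i.v. by tail vein (0.2 mL, saline, or isotonic glucose with 1% ethanol) together with galactosamine 400 mg/kg i.p. LD50 calculated by probit analysis from survivors at 1 day.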

Data set [7] is filed under the species Mus musculus. Description: Effective dose against Pseudomonas aeruginosa infection in mice. In kind it is functional. An outline of the steps: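 B6D2F1 mice made myelosuppressed with cyclophosphamide 200 mg/kg sc on day -4. Compound given iv as Tris salt on day -1. Survival scored over 4 days, groups of 10. ED50 obtained by Probit analysis.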

The LD50 is the dose at which mortality reaches 50%. A lower LD50 goes with a more toxic substance. The term ED50 denotes the dose that gives a 50% effect, or the effect in half of the subjects. Low values mean greater potency, high ones weaker potency.

As to `CCCCCCCCCCCC(O)CC(=O)NC1C(OC(=O)CC[C@H](NC(=O)CC(O)CCCCCCCCCCC)C(=O)O)OC(CO)C(O)C1OC(=O)CC(O)CCCCCCCCCCC` (stereo partly drawn), the Activity in the data set filed under Mus musculus [1] amounted to 576 IU ml-1; in the data set listed under Mus musculus [3] it was 270 IU ml-1; in the data set filed under Mus musculus [4], 3285 IU ml-1; in the data set listed under Mus musculus [5], 1511 IU ml-1. The same compound gave an NSR survival rate with Mus musculus [2] of 9. Besides, the LD50 in data set [6] is 0.3 mg/kg. In addition, the ED50 in the data set listed under Mus musculus [7] is 5.7 mg/kg.
For `CCCCCCCCCCCC(O)CC(=O)NC1C(OC(=O)CC[C@H](NC(=O)CC(O)CCCCCCCCCCC)C(=O)O)OC(CO)C(O)C1NC(=O)CC(O)CCCCCCCCCCC` (stereo partly drawn), the Activity in the data set listed under Mus musculus [1] was determined as 1069 IU ml-1; in the data set listed under Mus musculus [3] it was 175 IU ml-1; in the data set listed under Mus musculus [4], 1570 IU ml-1; in the data set filed under Mus musculus [5], 294 IU ml-1. For the same compound, the NSR survival rate in the data set on Mus musculus [2] is recorded as 8. In data set [6], this compound displayed a median lethal dose (LD50) of 0.2 mg/kg. Besides, it took a dose of 1.5 mg/kg to reach the 50% effect level in the data set filed under Mus musculus [7] (ED50).
Consider `CCCCCCCCCCCC(O)CC(=O)NC1C(OCCCN(CC(=O)O)C(=O)CC(O)CCCCCCCCCCC)OC(CO)C(O)C1OC(=O)CC(O)CCCCCCCCCCC` (stereo not drawn), for which the Activity in the data set filed under Mus musculus [1] stood at 1498 IU ml-1; in the data set listed under Mus musculus [3], 523 IU ml-1; in the data set filed under Mus musculus [4] it was 3050 IU ml-1; in the data set listed under Mus musculus [5] it was 920 IU ml-1. The compound further gave an NSR survival rate with Mus musculus [2] of 10. This compound displayed a 50% lethal dose (LD50) in data set [6] of 0.1 mg/kg. In the data set filed under Mus musculus [7], this compound displayed a median effective dose (ED50) of 1.5 mg/kg.
As to `CCCCCCCCCCCC(O)CC(=O)NC1C(OC(=O)C[C@@H](NC(=O)CC(O)CCCCCCCCCCC)C(=O)O)OC(CO)C(O)C1OC(=O)CC(O)CCCCCCCCCCC` (stereo partly drawn), the Activity amounted to 618 IU ml-1 in the data set listed under Mus musculus [1], 218 IU ml-1 in the data set listed under Mus musculus [3], 2768 IU ml-1 in the data set listed under Mus musculus [4] and 2708 IU ml-1 in the data set filed under Mus musculus [5]. Further, in the data set on Mus musculus [2], the NSR survival rate came to 10. Also, the LD50 in data set [6] was < 0.05 mg/kg. In the data set filed under Mus musculus [7], this compound returned an ED50 of 3.1 mg/kg.
Regarding `CCCCCCCCCCCC(O)CC(=O)NC1C(OC(=O)CC[C@@H](NC(=O)CC(O)CCCCCCCCCCC)C(=O)O)OC(CO)C(O)C1OC(=O)CC(O)CCCCCCCCCCC` (stereo partly drawn), the Activity in the data set listed under Mus musculus [1] is given as 688 IU ml-1; in the data set listed under Mus musculus [3], 518 IU ml-1; in the data set listed under Mus musculus [4], >2409 IU ml-1; in the data set listed under Mus musculus [5], >2409 IU ml-1. In the data set with Mus musculus [2], the NSR survival rate worked out at 10. The same compound yielded an LD50 in data set [6] of 0.04 mg/kg. Further, the ED50 in the data set listed under Mus musculus [7] was determined as 0.3 mg/kg.
Turning to `CCCCCCCCCCCC(O)CC(=O)NC1C(OC(=O)CC[C@@H](NC(=O)CC(O)CCCCCCCCCCC)C(=O)O)OC(CO)C(O)C1NC(=O)CC(O)CCCCCCCCCCC` (stereo partly drawn), the Activity in the data set listed under Mus musculus [1] is 464 IU ml-1; in the data set filed under Mus musculus [3], 27 IU ml-1; in the data set filed under Mus musculus [4] it was 609 IU ml-1; in the data set listed under Mus musculus [5], 151 IU ml-1. For the same compound, in the data set with Mus musculus [2], the NSR survival rate is on record as 3. Moreover, the median lethal dose (LD50) in data set [6] amounted to 5.1 mg/kg. Also, the 50% effective dose (ED50) in the data set filed under Mus musculus [7] was > 25 mg/kg.
For `CCCCCCCCCCCC(O)CC(=O)NC1C(OC(=O)C[C@H](NC(=O)CC(O)CCCCCCCCCCC)C(=O)O)OC(CO)C(O)C1OC(=O)CC(O)CCCCCCCCCCC` (stereo partly drawn), the Activity in the data set listed under Mus musculus [1] was determined as 446 IU ml-1; in the data set filed under Mus musculus [3], 0 IU ml-1; in the data set listed under Mus musculus [4], 899 IU ml-1; in the data set listed under Mus musculus [5], 25 IU ml-1. Moreover, the NSR survival rate in the data set with Mus musculus [2] came out at 8. In data set [6], the LD50 is 1 mg/kg. In the data set listed under Mus musculus [7], the 50% effective dose (ED50) was > 12.5 mg/kg.
As for `CCCCCCCCCCCC(O)CC(=O)NC1C(OCCCN(CC(=O)O)C(=O)CC(O)CCCCCCCCCCC)OC(CO)C(O)C1O` (stereo not drawn), the Activity in the data set filed under Mus musculus [1] and in the data set filed under Mus musculus [4] was 0 IU ml-1 throughout. The compound further returned an NSR survival rate with Mus musculus [2] of 3. Moreover, the LD50 in data set [6] was > 5 mg/kg.

For the origin of these results see ChEMBL document CHEMBL1126219, “Acyclic analogues of lipid A: synthesis and biological activities” (J Med Chem, 1992).
